Measured values: paper PMC5600292 (Biochimica et biophysica acta, 2017)

Columns and labels:
Type in all cases: biochemical
[1] = target: human recombinant thrombin I174A (Homo sapiens, UniProt P00734, I542A); assay: HPLC-based kinetic assay of FXIII AP hydrolysis, I174A thrombin
Method in brief: (§1)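 Synthetic Ac-/-NH2 FXIII (28–41) AP peptides (V34, L34, F34, W34, Y34) were used at 75–2500 µM final in 50 mM H3PO4, 100 mM NaCl, 0.1% PEG, pH 7.4, 25 °C. Recombinant human thrombin (6 nM–1 µM) started the reaction; aliquots were quenched with 12.5% H3PO4, keeping hydrolysis below 17% in 30 min. The (28–37) product was quantified by RP-HPLC against calibration curves. Initial velocities were fitted to V = Vmax/(1+Km/[S]), kcat taken from thrombin concentration, in triplicate.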

[2] = target: human recombinant thrombin W215A (Homo sapiens, UniProt P00734, W590A); assay: HPLC-based kinetic assay of FXIII AP hydrolysis, W215A thrombin
Method in brief: as §1

[3] = target: human recombinant thrombin W60dA (Homo sapiens, UniProt P00734, W413A); assay: HPLC-based kinetic assay of FXIII AP hydrolysis, W60dA thrombin; details: W60dA IIa, pH 7.4, 25 °C, average of at least three independent experiments ± SEM
Method in brief: as §1

[4] = target: human recombinant thrombin L99A (Homo sapiens, UniProt P00734, L459A); assay: HPLC-based kinetic assay of FXIII AP hydrolysis, L99A thrombin
Method in brief: as §1

[5] = target: human recombinant thrombin wild-type (WT) (Homo sapiens, UniProt P00734); assay: HPLC-based kinetic assay of thrombin-catalyzed hydrolysis of FXIII; details: WT IIa, pH 7.4, 25 °C, average of at least three independent experiments ± SEM
Method in brief: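 Recombinant human thrombin hydrolysed acetylated, amidated FXIII (28–41) activation peptides with V, L, F, W or Y at position 34 (final 75–2500 µM). Reactions ran at 25 °C in 50 mM H3PO4, 100 mM NaCl, 0.1% PEG, pH 7.4, with 6 nM–1 µM thrombin, and kept <17% hydrolysis in 30 min. Timed aliquots were quenched with 12.5% H3PO4. The (28–37) product was quantified by C18 RP-HPLC against calibration curves, giving initial velocities. These were fit to V = Vmax/(1 + Km/[S]), and kcat came from thrombin concentration. Runs were in triplicate.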

[6] = target: human recombinant thrombin W215A/E217A (WE) (Homo sapiens, UniProt P00734, E592A/W590A); assay: HPLC-based kinetic assay of FXIII AP hydrolysis, W215A/E217A
Method in brief: as §1

[7] = I174A IIa, HPLC assay, pH 7.4, 25 °C, average of at least three independent experiments ± SEM, SEM
[8] = W215A IIa, HPLC assay, pH 7.4, 25 °C, average of at least three independent experiments ± SEM, SEM
[9] = L99A IIa, HPLC assay, pH 7.4, 25 °C, average of at least three independent experiments ± SEM, SEM
[10] = WE (W215A/E217A) IIa, HPLC assay, pH 7.4, 25 °C, average of at least three independent experiments ± SEM, SEM

Substance: Ac-TVELQGWVPRGVNL-NH2 [FXIII (28–41) W34 AP]
- kcat/Km ([1]; I174A IIa, HPLC assay, pH 7.4, 25 °C, average of at least three independent experiments ± SEM): 54000 ± 5500 M⁻¹ s⁻¹
- Km [1, 7]: 256 ± 24 µM
- kcat [1, 7]: 13.9 ± 0.52 s⁻¹
- fold increase in kcat relative to WT thrombin ([1]; I174A thrombin, current work): 2 fold
- fold increase in kcat/Km relative to WT thrombin ([1]; I174A thrombin, current work): 4.5 fold
- kcat/Km ([2]; W215A IIa, HPLC assay, pH 7.4, 25 °C, average of at least three independent experiments ± SEM): 5600 ± 340 M⁻¹ s⁻¹
- Km [2, 8]: 1030 ± 57 µM
- kcat [2, 8]: 5.76 ± 0.14 s⁻¹
- fold decrease in Km over WT thrombin ([2]; W215A thrombin, current work): 2 fold
- kcat/Km [3]: 1200 ± 120 M⁻¹ s⁻¹
- Km ([3]; SEM): 976 ± 89 µM
- kcat ([3]; SEM): 1.21 ± 0.05 s⁻¹
- kcat/Km ([4]; L99A IIa, HPLC assay, pH 7.4, 25 °C, average of at least three independent experiments ± SEM): 3200 ± 490 M⁻¹ s⁻¹
- Km [4, 9]: 719 ± 97 µM
- kcat [4, 9]: 2.3 ± 0.17 s⁻¹
- fold decrease in kcat relative to WT thrombin ([4]; L99A thrombin, current work): 3 fold
- kcat/Km [5]: 12000 ± 1200 M⁻¹ s⁻¹
- Km ([5]; SEM): 637 ± 56 µM
- kcat ([5]; SEM): 7.62 ± 0.3 s⁻¹
- kcat/Km ([6]; WE (W215A/E217A) IIa, HPLC assay, pH 7.4, 25 °C, average of at least three independent experiments ± SEM): 270 ± 35 M⁻¹ s⁻¹
- Km [6, 10]: 1280 ± 161 µM
- kcat [6, 10]: 0.35 ± 0.03 s⁻¹
- fold decrease in Km over WT thrombin ([6]; WE thrombin, current work): 2 fold
